Bioassay records as filed in PubChem BioAssay.
Shown are actives, neighbours in structure and some others; about 9.6% of the full set was active somewhere.
bCat KO growth – primary screen for growth suppressors in beta-catenin knockout HCT116 cells (colon tumor, human) | HCT116 beta-catenin knockout viability, CellTiter-Glo, 60 h; stronger effect = lower value | viability, % at 10 µM | 140,000 tested, 1.5% active;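 active means viability at or under a set limit, the compound median less 4 SD, cut at about 6% in these data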;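 further: 0% = Hyamine 1622 control at 20 µM and 100% = untreated cell control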
PTEN del growth – growth suppression of PTEN-null HCT116, primary screen, cell-based, CellTiter-Glo | viability, % at 10 µM | HCT116 PTEN-null viability, 60 h; stronger effect = lower value | 140,000 tested, 1.2% active;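 active means viability at or below a set limit, 4 SD under the median of all tested compounds, cut at about 3.7% in these data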;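 further: PTEN knockout HCT116 line with beta catenin targeted HCT116 as companion control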
TNAP inh hiacc – human TNAP enzyme inhibitors, primary screen, biochemical, luminescent, high phosphate acceptor level, uHTS. Alkaline phosphatase, tissue-nonspecific isozyme (Homo sapiens), P05186. purified TNAP, CDP-star luminescence, 1 M DEA. inhibition, % at 20 µM. 200,000 tested, 0.03% active. AID 1135, 2008;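 active means over 50% inhibition of tissue-nonspecific alkaline phosphatase at 20 µM in the single-dose screen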;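 further: plate controls were DMSO wells for no effect and EDTA-quenched wells as full inhibition for full effect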
Target sequence (P05186 whole entry, looked up): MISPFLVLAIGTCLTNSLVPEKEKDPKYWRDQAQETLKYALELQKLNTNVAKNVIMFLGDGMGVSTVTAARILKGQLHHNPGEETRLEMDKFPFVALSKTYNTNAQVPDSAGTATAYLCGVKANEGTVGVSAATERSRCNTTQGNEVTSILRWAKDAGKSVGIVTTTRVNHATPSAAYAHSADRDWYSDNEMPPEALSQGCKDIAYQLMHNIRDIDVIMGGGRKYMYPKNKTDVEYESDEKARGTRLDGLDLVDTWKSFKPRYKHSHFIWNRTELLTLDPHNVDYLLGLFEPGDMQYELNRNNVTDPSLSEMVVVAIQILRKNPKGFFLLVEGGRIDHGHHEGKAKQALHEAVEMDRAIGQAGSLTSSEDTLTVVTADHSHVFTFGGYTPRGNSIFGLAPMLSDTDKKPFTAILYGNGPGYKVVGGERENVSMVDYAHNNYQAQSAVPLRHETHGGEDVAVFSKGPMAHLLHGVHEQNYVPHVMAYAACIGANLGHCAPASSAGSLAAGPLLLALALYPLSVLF
TNAP inh no acc – human TNAP enzyme inhibitors, primary screen, biochemical, luminescent, no phosphate acceptor, uHTS; purified TNAP, CDP-star luminescence, 30 min; 200,000 tested, 0.26% active; Alkaline phosphatase, tissue-nonspecific isozyme (Homo sapiens), P05186; inhibition, % at 20 µM;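 active means tissue-nonspecific alkaline phosphatase inhibition above about 50% at 20 µM in the single-dose screen, limit read from the data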;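 further: 0% = DMSO negative control and 100% = EDTA positive control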
Lmaj promast – Leishmania major promastigote growth inhibition, primary screen. 200,000 tested, 9% active. AID 1063, 2008. Leishmania major promastigotes, resazurin fluorescence viability. inhibition, % at 10 µM; in the data active means inhibition above about 50%;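 further: promastigotes grown with compound for 44 hours at 28 °C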
TNAP act hiacc – TNAP activators at high phosphate acceptor level, primary screen, biochemical, luminescence, uHTS | purified TNAP, CDP-star luminescence, 1 M DEA, 30 min; stronger effect = higher value; 0 = EDTA background, 1 = DMSO-only activity | activation factor at 20 µM | 200,000 tested, under 10 active | AID 1136, 2008;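 active means activation factor at least 2 at 20 µM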
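system = human TNAP | amount = enzyme diluted 1/800 final | reagent = 100 µM CDP-star substrate | signal = luminescent substrate turnover signal | dosing = one dose, 20 µM | benchmarks = EDTA negative control, DMSO positive control | measure = activation factor | timing = 30 min reaction, room temperature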
The depositor's hits bear a star; nt = no result given.

SMILES | bCat KO growth | PTEN del growth | TNAP inh hiacc | TNAP inh no acc | Lmaj promast | TNAP act hiacc
OC[C@@H]1CCCN1Cc1cn(-c2ccccc2)nc1-c1ccc2c(c1)OCO2 | nt | nt | -1.7 | -3.6 | 13.8 | 1
O=P(CCO)(c1ccccc1)c1ccccc1 | nt | nt | 0.1 | -4.0 | -1.1 | 1
CCc1cc2cc(C)cc(C)c2nc1Cl | nt | nt | -0.3 | -5.8 | 0.1 | 1
O=C1SC(SC(=Nc2ccccc2)Nc2ccccc2)C(=O)N1c1ccccc1 (stereo unspecified) | 95.8 | 97.6 | -1.5 | -8.0 | 4.2 | 1
Cc1ccnc(NC(=O)c2ccc(S(=O)(=O)c3ccccc3)cc2)c1 | nt | nt | -4.1 | -38.7 | 27.8 | 1
Cc1cc(N2CCN(C)CC2)ccc1NC(=O)c1c2c(nc3ccccc13)CCN(Cc1ccccc1)C2 | nt | nt | 1.1 | -5.0 | 100.5* | 1
COCCCN(CC(=O)Nc1ccc(N2CCOCC2)cc1)S(=O)(=O)c1ccc(Cl)cc1 | nt | nt | -7.2 | -12.2 | 3.3 | 1.1
CC(C)NCC(O)Cn1c2c(c3ccccc31)CCc1c-2cnn1-c1ccccc1 (stereo unspecified) | 1.5* | 2.0* | -0.9 | -3.0 | 100.5* | 1
COc1cccc(NC(=O)C2CC(=O)n3cnnc3S2)c1 (stereo unspecified) | 93.7 | 101.4 | 1.6 | -14.1 | 3.6 | 1
Cc1cc(C)c2[nH]c(=O)c(CN(Cc3ccco3)C(=S)NCC3CCCO3)cc2c1 (stereo unspecified) | 92.6 | 86.0 | 3.8 | -9.2 | 87.9* | 1
O=S(=O)(c1ccc(-c2csc(Nc3ccc(Br)cc3)n2)cc1)N1CCCC1 | 59.4 | 65.0 | 3.4 | -4.1 | -2.6 | 1
C[C@@H](C(=O)N[C@H](C(=O)O)c1ccccc1)n1nnc2ccccc2c1=O | 89.8 | 80.7 | -1.7 | -2.7 | 18.5 | 1
CN1CCN(C(=O)c2cnn3c(C(F)(F)F)cc(-c4ccc5c(c4)OCO5)nc23)CC1 | 80.1 | 76.3 | 4.1 | -5.7 | 84.2* | 1
COc1ccc(CNC(=O)COc2ccc(S(=O)(=O)NC(C)C)cc2)cc1 | 78.1 | 98.1 | -7.4 | -6.6 | 64.6* | 1.1
CCOc1ccc2[nH]c(=O)c(C(c3nnnn3Cc3ccco3)N3CCC(C)CC3)cc2c1 (stereo unspecified) | 66.5 | 67.6 | 0.2 | 4.4 | 17.6 | 1
CCCc1[nH][nH]c(=O)c1C(c1ccc(Br)cc1)C(C#N)C#N (stereo unspecified) | 93.0 | 94.2 | 1.9 | -12.5 | 50.3* | 1
CC1CCCC(N2CCN(C(=O)c3cccc(F)c3)CC2)C1 (stereo unspecified) | 102.4 | 102.9 | -3.0 | -17.2 | 80.9* | 1
O=C(CS(=O)(=O)Cc1ccccc1)Nc1ccc(S(=O)(=O)N2CCCCCC2)cc1 | 85.2 | 75.2 | -4.4 | -10.3 | 51.9* | 1
CCCN1C(=O)COc2ccc(-c3n[nH]c(=O)c4ccccc34)cc21 | nt | nt | -5.6 | -7.2 | 8.9 | 1.1
Cc1ccc(CNc2ncc(-c3ccc4c(c3)OCO4)n2C)cc1 | 69.8 | 74.9 | -2.2 | -9.6 | 87.6* | 1
COc1ccccc1-c1ccc(SCc2cccc(C)c2)nn1 | nt | nt | -2.3 | -11.2 | 98.6* | 1
CCOC(=O)C(C)/C(C)=N/NC(N)=S (stereo unspecified) | 103.4 | 109.9 | -1.6 | -25.4 | 61.4* | 1
CC(=O)Nc1ccc(S(=O)(=O)N2CCN(c3nc(NC4CCCC4)c4ccccc4n3)CC2)cc1 | 1.5* | 1.5* | -9.7 | -16.1 | 31.7 | 1.1
COC(=O)c1cc(NC(=O)c2ccc(F)cc2)cc(C(=O)OC)c1 | nt | nt | 0.1 | -0.3 | -4.3 | 1
CCOC(=O)c1ccc(-c2ccc(C3Nc4ccccc4C(=O)N3O)o2)cc1 (stereo unspecified) | 5.4* | 5.6 | -3.1 | -8.1 | 98.5* | 1
SMILES | bCat KO growth | PTEN del growth | TNAP inh hiacc | TNAP inh no acc | Lmaj promast | TNAP act hiacc
COc1ccc(Cl)cc1S(=O)(=O)N1CCN(c2ccc(F)cc2)CC1 | 92.6 | 79.5 | -4.7 | -10.4 | 76.6* | 1
COc1ccc(S(=O)(=O)NCC2CCCN(CC(C)(C)C)C2)cc1 (stereo unspecified) | nt | nt | -9.5 | -11.1 | -1.0 | 1.1
CCn1cc(CN2N=C(C)CC2c2ccccc2)c(C)n1 (stereo unspecified) | nt | nt | -4.5 | -6.1 | -4.9 | 1
O=C(Nc1cccc(-c2nc3cccnc3s2)c1)C1c2ccccc2Oc2ccccc21 | 69.9 | 73.3 | 0.9 | -4.5 | -6.7 | 1
COc1ccc(/C=C2\NC(=O)C(C=NCc3ccccc3)=C2O)cc1 | 97.5 | 89.5 | -3.6 | -7.5 | 57.9* | 1
Cc1ccc(S(=O)(=O)N(C)c2ccc(C(=O)N3CCN(Cc4ccc5c(c4)OCO5)CC3)cc2)cc1 | 13.6 | 18.4 | -3.5 | -16.2 | 99.8* | 1
CC(C)(C)n1nnnc1C(c1cccnc1)N1CCN(C2CCCCC2)CC1 (stereo unspecified) | 95.0 | 101.2 | 1.3 | -9.1 | 7.3 | 1
CC(CNC(=O)CCc1nnc(CCC2CCCCC2)o1)c1ccccc1 (stereo unspecified) | nt | nt | -9.7 | -19.4 | 4.2 | 1.1
Cc1ccc2[nH]c(=O)c3cc(C(=O)NCCN4CCN(C)CC4)sc3c2c1 | 79.9 | 71.4 | -2.5 | -5.2 | 6.7 | 1
COc1ccc(C(=O)NC(=S)Nc2ccccc2N2CCCCC2)cc1[N+](=O)[O-] | 36.1 | 45.2 | 2.5 | -11.3 | 98.6* | 1
CCN1CCN(C(=O)CCc2nc3ccccc3n2-c2ccccc2)CC1 | 91.0 | 98.4 | -5.6 | -9.7 | 57.5* | 1.1
COc1ccc(Cl)cc1NC(=O)C(C)N(C)Cc1cccc(Cl)c1Cl (stereo unspecified) | 64.9 | 79.1 | -4.7 | -9.0 | 13.5 | 1
CC(=O)N(Cc1cc2c(C)cc(C)cc2[nH]c1=O)C1CCCCC1 | 91.0 | 85.5 | -6.8 | -11.3 | 7.8 | 1.1
O=C(OCC(=O)N1CCCCCC1)c1n[nH]c(=O)c2ccccc12 | 100.2 | 91.0 | -6.9 | -7.2 | -7.4 | 1.1
O=[N+]([O-])c1ccc(-c2ccc(/C=N/Nc3nc(N4CCCC4)nc(N4CCCC4)n3)o2)cc1 | nt | nt | 12.9 | 15.1 | 4.1 | 0.9
CCCOc1ccc(Cl)cc1CNc1ccccc1 | nt | nt | -8.6 | -12.9 | 1.9 | 1.1
CCCNS(=O)(=O)c1ccc(OCC(=O)N2CCCC2)cc1 | nt | nt | -1.8 | -56.1 | -6.1 | 1
CCC1Cc2c(nc(N)c3c(N)nc(N4CCCCC4)c(C#N)c23)O1 (stereo unspecified) | nt | nt | -8.2 | -17.8 | 50.8* | 1.1
O=C1NC2(CCN(Cc3ccccc3)CC2)Oc2ccccc21 | nt | nt | -1.7 | -5.1 | 5.8 | 1
COc1cccc(C(=O)Nc2ccc(N3CCN(Cc4ccccc4)CC3)cc2)c1 | 65.9 | 76.5 | -4.1 | -10.4 | 1.5 | 1
